Assay outcomes (PubChem)
OX1R antag-1: blocks the human orexin 1 receptor | O43613 | inhibition, % at 6.6 µM | OX1R-expressing cells, FRET antagonist read-out | 1.8% of 330,000 active; in the data active = inhibition mostly above about 38%, no sharp cut-off; inactive = mostly below about 40%
OX1R antag-2: antagonists of human orexin 1 receptor; O43613; CHO/OX1R cells, Fluo-8 calcium fluorescence, orexin A; inhibition, % at 5 µM; 0.43% of 330,000 active;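 active = inhibition above its plate's threshold, mean inhibition of all tested compounds on the plate plus 3 SD, cut at about 37% in these data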
MPTP inh: inhibitors of mitochondrial permeability transition pore. inhibition, % at 10 µM. 1.4% of 360,000 active. isolated mouse mitochondria, Ca2+ swelling absorbance, 30 min. AID 602449;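 active = inhibition of 50% or more, scaled per plate between neutral and stimulator controls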
CHO parental Ca: counter-screen for OX1R antagonists: effect in parental CHO cells; parental CHO-K1, ATP-induced calcium, Fluo-8 fluorescence; inhibition, % at 5.6 µM; 0.63% of 330,000 active;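 active = inhibition above that plate's mean sample inhibition plus 3 SD, cut at about 26% in these data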
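Material: parental CHO cells / Compound: single nominal dose of 5.6 µM per compound / Signal: Fluo-8 fluorescence / Replicates: singlicate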
GPR7 antag: human neuropeptides B/W receptor 1 antagonism; inhibition, % at 4.4 µM; GPR7-expressing cells, fluorescence antagonist assay; AID 1861; 1.1% of 290,000 active; P48145; in the data active = inhibition above about 16%, passing the limit was not always enough;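 also: cells stimulated with the agonist NPW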
Target sequence (P48145 whole entry, looked up): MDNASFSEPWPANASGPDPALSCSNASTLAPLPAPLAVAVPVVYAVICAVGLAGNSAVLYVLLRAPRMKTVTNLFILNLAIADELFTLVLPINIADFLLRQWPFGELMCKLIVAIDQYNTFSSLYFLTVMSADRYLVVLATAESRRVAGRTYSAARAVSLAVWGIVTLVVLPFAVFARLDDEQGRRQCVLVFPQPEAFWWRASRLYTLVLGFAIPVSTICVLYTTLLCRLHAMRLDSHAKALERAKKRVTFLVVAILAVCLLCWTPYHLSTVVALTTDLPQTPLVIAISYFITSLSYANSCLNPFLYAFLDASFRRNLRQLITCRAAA
Rh123 counter: Rhodamine 123 counter-screen of mitochondrial pore hits | isolated mitochondria, membrane potential, Rhodamine 123 fluorescence | inhibition, % at 10 µM | 78% of 5,000 active | shares compounds with MPTP inh; in the data active = inhibition above about 22%
MPTP abs DR: MPTP inhibition, dose response swelling confirmation; shares compounds with MPTP inh; isolated mitochondria swelling, absorbance; IC50, µM; 58% of 780 active; AID 651561; in the data active = IC50 below about 20 µM
MPTP counter DR: MPTP inhibitor counter-screen activity, dose response; isolated mitochondria counterscreen, fluorescence read-out; shares compounds with MPTP inh; 49% of 780 active; IC50, µM; AID 651564; in the data active = IC50 below about 80 µM
Hits are given with their value; i = inactive; nt = not tested or not shown. An excerpt weighted towards active compounds, which were near 3.8% of everything screened.

SMILES	OX1R antag-1	OX1R antag-2	MPTP inh	CHO parental Ca	GPR7 antag	Rh123 counter	others
Oc1ccc(/C=C/c2cnccn2)cc1	i	i	i	i	i	nt
O=C(CSc1nnc2ccc(-c3cccnc3)nn12)Nc1ccc(F)cc1	i	i	i	i	nt	nt
O=C(Nc1ccc(Cl)c(Cl)c1)Oc1ccc(NC(=O)c2ccco2)cc1	i	i	102	42	i	77
C=CC[n+]1c(-c2ccc(OCC)cc2)csc1NNC(=O)Nc1ccccc1	i	i	65.8	i	i	78.7
COc1ccc(NC(=S)Nc2ccc(F)cc2)cc1	i	i	i	i	i	nt
Nc1nc(NC(=O)c2ccc(Cl)cc2)nn1-c1ccccc1	i	i	80.7	i	i	34.6
O=C(CCC1CCCN(C(=O)CCN2CCCCC2=O)C1)NCc1ccccc1F (configuration not stated)	i	i	i	i	i	nt
CCn1c2ccccc2c2cc(CNCc3ccc(OC)cc3OC)ccc21	i	i	73	i	29	37
O=C(CSc1nnc(Cn2nnc3ccccc32)o1)Nc1cccc(Cl)c1	i	i	i	i	i	nt
C=CCOc1ccc(C2C(C(=O)c3ccco3)=C(O)C(=O)N2c2nnc(C)s2)cc1 (configuration not stated)	i	i	i	i	i	nt
CCC(CC)NC(=O)Nc1ccc(F)c(Cl)c1	i	i	71	i	i	84
CCC1SC(=NC(=O)c2ccc(Cl)c(Cl)c2)NC1=O (configuration not stated)	i	i	76.0	i	i	100.3
c1ccc(CNCCCNCCCCNCCCNCc2ccccc2)cc1	nt	nt	84	nt	nt	i	MPTP abs DR=1.4;MPTP counter DR=i
O=C(Nc1nc(-c2ccc(Cl)s2)cs1)c1ccncc1	44.1	i	61.6	i	i	63.0
c1csc(-c2nc3c4ccccc4c4ccccc4c3[nH]2)c1	63.2	i	72.1	i	i	47.8
O=C(CNC(=O)c1cn2ccccc2n1)Nc1ccc(F)c(F)c1	i	i	i	i	nt	nt
O=C(Nc1cccnc1)c1cccc(S(=O)(=O)Nc2ccccc2F)c1	nt	nt	i	nt	nt	nt
O=C1NC(=S)SC1=Cc1ccccc1Br	nt	nt	94	nt	nt	74
CCOc1ccc(NC(=S)NNc2ccnc3cc(Cl)ccc23)cc1	i	i	80.8	i	i	63.1
OCCNCc1cccc(OCc2ccc(Cl)cc2)c1	i	i	64	i	i	i	MPTP abs DR=5.6;MPTP counter DR=i
CCOC(=O)C1=C(CC)Nc2ccccc2N=C1NC(=O)c1oc2ccccc2c1C	i	i	i	i	i	nt
Cc1nnsc1C(=O)NC(=O)Nc1ccc(F)c(Cl)c1	i	i	59	i	i	76
Cc1ccc(-n2c(Cl)c(Cl)nc(Cl)c2=O)cc1	i	i	67	i	52	i
c1coc(CN(Cc2ccco2)c2ncnc3c2oc2ccccc23)c1	i	i	83	36	i	67
CC1CNC(=S)N(c2ccc(F)cc2)C1=O (configuration not stated)	nt	nt	i	nt	nt	nt
SMILES	OX1R antag-1	OX1R antag-2	MPTP inh	CHO parental Ca	GPR7 antag	Rh123 counter	others
O=C1NC(=O)C(=Cc2ccc(Cl)cc2Cl)S1	nt	nt	81	nt	nt	94
Cc1cccc(C(=O)N2c3ccccc3C(=O)OC2c2ccc3c(c2)OCO3)c1 (configuration not stated)	i	i	i	i	i	nt
Cc1ccccc1OCCC(=O)Nc1ccccc1C(=O)NC1CC1	i	i	i	i	nt	nt
Cc1cc(Cl)n2c(nc3cc(F)c(F)cc32)c1C#N	nt	nt	95	nt	i	91
COc1ccc(NC(=S)NC(NC(=O)c2ccccc2Cl)C(Cl)(Cl)Cl)c([N+](=O)[O-])c1 (configuration not stated)	i	i	66	i	i	66
Cc1ccccc1NC(=O)c1cc(C(=O)c2cc(Cl)ccc2O)cn(-c2ccccc2C)c1=O	i	i	90	i	i	75
O=C(c1cnn(-c2ccccc2)c1)c1cc(Br)ccc1O	i	i	i	i	nt	nt
O=C(Nc1ccccc1Cc1ccccc1)c1ccccc1NS(=O)(=O)c1ccc(Cl)s1	77	i	64	i	i	51
Cc1ccc(-c2noc(CCC(=O)NC3CCN(Cc4ccccc4)CC3)n2)cc1	nt	nt	72.1	nt	i	i	MPTP abs DR=i;MPTP counter DR=34.2
Cc1ccc(CN2CCCN(Cc3c(F)cccc3Cl)S2(=O)=O)cc1	i	i	i	i	i	nt
Cc1sc(NC(=S)NC(=O)c2ccccc2)c(C#N)c1C	i	i	69.6	i	i	84.3
Cc1cc(C)c(OCCN2CCOCC2)c(Cl)c1	i	i	i	i	i	nt
CN1CCCN(C(c2ccccc2)c2ccc(Cl)cc2)CC1 (configuration not stated)	i	i	99	i	i	i
Cc1nc2ccccc2n1Cc1ccc(Cl)cc1	i	i	94	31	i	96
COc1ccc2cc1Oc1ccc(cc1)C[C@H]1c3cc(c(OC)cc3CCN1C)Oc1c(OC)c(OC)cc3c1[C@H](C2)N(C)CC3	i	i	77.2	i	nt	i
CCOC(=O)c1sc(/N=C/c2ccc(O)cc2O)cc1C	i	i	i	i	i	nt
COc1cc2c(cc1NC(=S)Nc1cccc(C(F)(F)F)c1)oc1ccccc12	i	i	94	i	i	80
Fc1ccc(CNC(=S)Nc2ccc(OC(F)F)cc2)cc1	i	i	76.2	i	i	95.6
O=C(NNC(=O)c1nn(-c2ccc(F)cc2)ccc1=O)c1ccccc1Cl	i	i	i	i	i	nt
N#C/C(=N\Nc1ccc(S(=O)(=O)N2CCCCCC2)cc1)C(N)=S	49	i	96	i	i	91
COC(=O)c1sc(NC(=S)NC(=O)c2cccc(Br)c2)nc1C	i	i	90	i	i	49
NCCOc1ccc(C23CC4CC(CC(C4)C2)C3)cc1	i	i	76.2	i	i	i
C=CCNC(N)=S	i	i	i	i	i	nt
CCN(CC)C(=O)c1sc(NC(=O)c2cccnc2)c(C(=O)OC)c1C	i	i	i	i	i	nt
COc1ccc(OC)c(NC(=O)c2cc(-c3cc(Cl)ccc3O)n[nH]2)c1	101	97	85	35	i	61
SMILES	OX1R antag-1	OX1R antag-2	MPTP inh	CHO parental Ca	GPR7 antag	Rh123 counter	others
Cc1ccc(-c2nnc(SCC#CCOC(=O)c3cccs3)o2)cc1	i	i	i	i	i	nt
CNC(=S)NNC(=O)CSCc1c(Cl)cccc1Cl	i	i	i	i	i	nt
CCN(CC)CC#CCC(C)(c1ccccc1)c1ccccc1	i	i	59	i	i	i	MPTP abs DR=i;MPTP counter DR=28
N#C/C(=C\c1ccc(Sc2ccccc2)o1)c1nc2ccccc2[nH]1	i	i	94	i	i	68
O=C1C(c2ccccc2)=NCCN1C(c1ccc(F)cc1)c1nc2ccccc2[nH]1 (configuration not stated)	nt	nt	i	nt	nt	nt
CC(C)CCNC(=O)c1ccc(Cn2c(=S)[nH]c3ccccc3c2=O)cc1	i	i	i	i	i	nt
O=C1Nc2ccccc2C(O)(C(=O)NCc2ccco2)N1c1ccc(Cl)cc1 (configuration not stated)	i	i	90	i	i	87
O=C(O)c1c(-c2ccc(Cl)cc2)cn2ccccc12	i	i	i	i	i	nt
